Source: ChEMBL document CHEMBL1123397, “Antiarrhythmic activity of 17 beta-aminoestratrienes. Comparison of 3-ols and 3-acetates with the corresponding 3-(3-amino-2-hydroxypropyl) ethers” (1986)
Values after ≈ are worked out from the molar mass of the structure shown.

Tests used:
[1] = organism: Cavia porcellus; experiment: Compound was tested for antiarrhythmic activity expressed as resting membrane potential (RMP) in guinea pig atria at 2(ug/mL) concentration; format: functional; settings: Heart
In short: (§1)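 Guinea pig left atria pinned in a recording chamber, superfused with carbogen-gassed Krebs solution at 35 ± 0.5 °C and electrically stimulated. Transmembrane action potentials were recorded with conventional microelectrodes, giving RMP, AP height, APD50, APD90 and maximum rate of depolarization. Values are mean ± SEM from n cells across five preparations.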

[2] = organism: Cavia porcellus; experiment: Concentration required to reduce maximum following frequencu (MFF) of isolated guinea pig atria by 25%; format: functional
In short: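 Guinea pig left atria in an organ bath of Krebs solution at 35 °C, gassed with carbogen, electrically driven, isometric contractions recorded. Drugs added cumulatively; maximum following frequency determined 6 min after each concentration. Concentration reducing MFF by 25% (EC25) calculated from six preparations.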

[3] = test system: Rattus norvegicus; experiment: Effect dose of compound that antagonized arrhythmias evoked by coronary artery ligation in the rat was measured at 0.05 mg/kg dose; format: functional
In short: (§2)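 Male Wistar rats, anaesthetised and artificially ventilated, with left thoracotomy; silk suture under main left coronary artery. After stabilization, test drug or vehicle i.v.; 14 min later isoprenaline 10 μg/kg; 1 min after that the ligature was tightened and VF incidence recorded over 30 min. Carotid pressure and lead II ECG monitored continuously. 7-12 animals per group.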

[4] = organism: Cavia porcellus; experiment: Compound was tested for antiarrhythmic activity (time taken to reach 90% repolarization) in guinea pig atria at 4(ug/mL) concentration; format: functional, Heart; in short: as §1
[5] = test system: Rattus norvegicus; experiment: Compound was tested for antagonism of Ventricular Fibrilloflutter (VF) evoked by coronary artery ligation in the rat measured at 0.05 mg/kg dose; format: functional, Heart; in short: as §2
[6] = organism: Cavia porcellus; experiment: Compound was tested for antiarrhythmic activity (time taken to reach 90% repolarization) in guinea pig atria at 2(ug/mL) concentration; format: functional, Heart; in short: as §1
[7] = organism: Cavia porcellus; experiment: Compound was tested for antiarrhythmic activity expressed as resting membrane potential (RMP) in guinea pig atria at 1(ug/mL) concentration; format: functional; settings: Heart; in short: as §1
[8] = organism: Cavia porcellus; experiment: Compound was tested for antiarrhythmic activity expressed as resting membrane potential (RMP) in guinea pig atria at 4(ug/mL) concentration; format: functional; settings: Heart; in short: as §1
[9] = test system: Rattus norvegicus; experiment: Compound was tested for antagonism of Ventricular Fibrilloflutter (VF) evoked by coronary artery ligation in the rat measured at 0.02 mg/kg dose; format: functional, Heart; in short: as §2
[10] = organism: Mus musculus; experiment: ED 50 value against aconitine-induced arrhythmias in mice; format: functional
In short: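 Anaesthetised mice were given test compound intraperitoneally, then aconitine intravenously to induce arrhythmia. At least three doses were tested in separate groups (n = 6-10). ED50 is the dose raising the arrhythmogenic aconitine dose 50% above the control requirement.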

[11] = organism: Cavia porcellus; experiment: Compound was tested for antiarrhythmic activity (maximum rate of phase 0 depolarization- MRD) in guinea pig atria at 4(ug/mL) concentration; format: functional, Heart; in short: as §1
[12] = organism: Cavia porcellus; experiment: Compound was tested for antiarrhythmic activity (maximum rate of phase 0 depolarization- MRD) in guinea pig atria at 1(ug/mL) concentration; format: functional, Heart; in short: as §1
[13] = test system: Rattus norvegicus; experiment: Compound was tested for antagonism of Ventricular Fibrilloflutter (VF) evoked by coronary artery ligation in the rat measured at 0.1 mg/kg dose; format: functional, Heart; in short: as §2
[14] = organism: Cavia porcellus; experiment: Compound was tested for antiarrhythmic activity expressed as action potential height (AP) in guinea pig atria at 1(ug/mL) concentration; format: functional, Heart; in short: as §1
[15] = organism: Cavia porcellus; experiment: Compound was tested for antiarrhythmic activity (time taken to reach 50% repolarization) in guinea pig atria at 1(ug/mL) concentration; format: functional, Heart; in short: as §1
[16] = organism: Cavia porcellus; experiment: Compound was tested for antiarrhythmic activity expressed as action potential height (AP) in guinea pig atria at 4(ug/mL) concentration; format: functional, Heart; in short: as §1
[17] = organism: Cavia porcellus; experiment: Compound was tested for antiarrhythmic activity expressed as action potential height (AP) in guinea pig atria at 2(ug/mL) concentration; format: functional, Heart; in short: as §1
[18] = organism: Cavia porcellus; experiment: Compound was tested for antiarrhythmic activity (time taken to reach 50% repolarization) in guinea pig atria at 2(ug/mL) concentration; format: functional, Heart; in short: as §1
[19] = organism: Cavia porcellus; experiment: Compound was tested for antiarrhythmic activity (time taken to reach 90% repolarization) in guinea pig atria at 1(ug/mL) concentration; format: functional, Heart; in short: as §1
[20] = organism: Cavia porcellus; experiment: Compound was tested for antiarrhythmic activity (maximum rate of phase 0 depolarization- MRD) in guinea pig atria at 2(ug/mL) concentration; format: functional, Heart; in short: as §1
[21] = organism: Cavia porcellus; experiment: Compound was tested for antiarrhythmic activity (time taken to reach 50% repolarization) in guinea pig atria at 4(ug/mL) concentration; format: functional, Heart; in short: as §1
[22] = test system: Rattus norvegicus; experiment: Compound was tested for antagonism of Ventricular Fibrilloflutter (VF) evoked by coronary artery ligation in the rat measured at 5 mg/kg dose; format: functional, Heart; in short: as §2
[23] = test system: Rattus norvegicus; experiment: Effective dose that antagonized arrhythmias evoked by coronary artery ligation in the rat was measured at 5 mg/kg dose; format: functional
[24] = test system: Rattus norvegicus; experiment: Effect on heart rate on 1 min post isoprenaline induced tachycardia in the anesthetized rat at 5.0 mg/kg dose.; format: functional
In short: (§3)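 Test drug or vehicle was given i.v., and isoprenaline (10 µg/kg) 14 min later. Heart rate was read from the lead II ECG just before drug, at 14 min (pre-isoprenaline) and 1 min after isoprenaline. Compared by Student's t test; 7–12 animals per group; mean ± SEM.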

[25] = test system: Rattus norvegicus; experiment: Effect on heart rate after isoprenaline induced tachycardia in the anesthetized rat at 5 mg/kg dose; format: functional
In short: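 Same ligation protocol in anaesthetised male Wistar rats. Heart rate was taken from the lead II ECG at three points: just before i.v. drug or vehicle, 14 min after it (just before isoprenaline 10 μg/kg), and 1 min after isoprenaline. Pre vs post rates and isoprenaline responses vs controls were compared by Student's t test. Mean ± SEM of 7-12 observations.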

[26] = organism: Rattus norvegicus; experiment: Maximum increase in heart rate evoked by isoprenaline.; format: functional; in short: as §3
[27] = test system: Rattus norvegicus; experiment: Effect on heart rate before isoprenaline induced tachycardia in the anesthetized rat at 5 mg/kg dose; format: functional; in short: as §3
[28] = test system: Rattus norvegicus; experiment: Compound was tested for antagonism of Ventricular Fibrilloflutter (VF) evoked by coronary artery ligation in the rat measured at 10 mg/kg dose; format: functional, Heart; in short: as §2
[29] = test system: Rattus norvegicus; experiment: Mean change in heart rate recorded 14 min after the administration of compound.; format: functional; in short: as §3
[30] = test system: Rattus norvegicus; experiment: Antagonism of Ventricular Fibrilloflutter (VF) evoked by coronary artery ligation in the rat measured at 2 mg/kg dose; format: functional, Heart; in short: as §2

## CNC1[C@H](O)C[C@H]2[C@@H]3CCc4cc(O)ccc4[C@H]3CC[C@]12C (stereo not given in full)
[1]
  RMP: 75.8 mV
[2]
  EC25: 1.67 µg/mL (≈ 5.54 µM)
[3]
  ED50: 0.04 mg/kg
[4]
  APD90: 80.6 ms
[5]
  VF: 33%
[6]
  APD90: 80.2 ms
[7]
  RMP: 72.8 mV
[8]
  RMP: 72.1 mV
[9]
  VF: 83%
[10]
  ED50: 5.9 mg/kg
[11]
  MRD: 62.4 V s-1
[12]
  MRD: 98.4 V s-1
[13]
  VF: 17%
[14]
  AP: 85.8 mV
[15]
  APD50: 49.2 ms
[16]
  AP: 81.5 mV
[17]
  AP: 86.3 mV
[18]
  APD50: 45.5 ms
[19]
  APD90: 83.6 ms
[20]
  MRD: 86.5 V s-1
[21]
  APD50: 44.5 ms

## CC(=O)Nc1ccc(OCC(O)CNC(C)C)cc1 (stereo not given) [PRACTOLOL]
[22]
  VF: 43%
[23]
  ED50: 5.6 mg/kg
[24]
  Heart rate: 377 beats min-1
[25]
  Heart rate: 351 beats min-1
[26]
  Increase: 7.4%
[27]
  Heart rate: 459 beats min-1
[28]
  VF: 29%
[29]
  Change: -23.5%
[30]
  VF: 80%
